Data on 42 compounds can be found in ChEMBL document CHEMBL1139176, “Tetrazole and ester substituted tetrahydoquinoxalines as potent cholesteryl ester transfer protein inhibitors” (Bioorg Med Chem Lett, 2007).

The structures appear in SMILES notation.

System in one data set: not listed separately
As to the kind of experiment: Half life in rat at 2 mg/kg, iv. The data set is classed as ADME, organism-based. Further details: dose 2 mg/kg, route intravenous. The conditions noted are these: in vivo.
Regarding `CCOC(=O)N1c2ccc(C(F)(F)F)cc2N(C(c2cc(C(F)(F)F)cc(C(F)(F)F)c2)c2nnn(C)n2)C[C@H]1CC` (stereo in doubt; (D2)-55d), the half-life was 2.4 h.

A further data set has as its target T1, Cholesteryl ester transfer protein (Homo sapiens, UniProt P11597).
T1 sequence (P11597 whole entry): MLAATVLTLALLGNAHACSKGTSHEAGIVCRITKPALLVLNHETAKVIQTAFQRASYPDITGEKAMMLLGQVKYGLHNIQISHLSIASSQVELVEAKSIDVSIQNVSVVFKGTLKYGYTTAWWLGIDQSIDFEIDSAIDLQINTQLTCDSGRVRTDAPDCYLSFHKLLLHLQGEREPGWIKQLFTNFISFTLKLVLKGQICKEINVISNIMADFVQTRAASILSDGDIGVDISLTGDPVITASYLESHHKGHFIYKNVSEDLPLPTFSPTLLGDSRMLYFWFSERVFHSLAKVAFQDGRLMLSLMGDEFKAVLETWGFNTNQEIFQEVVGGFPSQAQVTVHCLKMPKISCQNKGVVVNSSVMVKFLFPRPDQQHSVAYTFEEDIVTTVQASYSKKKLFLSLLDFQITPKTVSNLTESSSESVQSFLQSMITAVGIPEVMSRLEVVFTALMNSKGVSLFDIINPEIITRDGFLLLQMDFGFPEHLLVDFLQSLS
Briefly: Inhibition of CETP in human plasma. The data set is classed as cell-free.
Settings: not given
In short, it runs like this:
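Radiometric transfer of ³H-cholesteryl ester from HDL to LDL, with human plasma supplying both CETP and LDL. Inhibitor, plasma and ³H-CE-HDL (diluted to 50 cholesterol) were incubated in 4% (v/v) final DMSO for 6 h at 37 °C. The reaction was stopped with 10 U heparin in 0.3 M MnCl₂ (final) to precipitate LDL, then spun at 1000g and supernatant (2/3 of assay volume) removed. IC50 reported.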
In the case of `CCOC(=O)N1c2ccc(Br)cc2N(C(C(=O)OC)c2cc(C(F)(F)F)cc(C(F)(F)F)c2)CC1CC` (stereo unspecified), the midpoint of inhibition, the IC50, lay at 1.9 µM.

`CCOC(=O)N1c2ccc(C(F)(F)F)cc2N(C(c2cc(C(F)(F)F)cc(C(F)(F)F)c2)c2nnn(CC(=O)OC)n2)CC1CC` (stereo unspecified) displayed a half-maximal inhibitory concentration (IC50) of 32.5 µM.

With `CCC1CN(C(c2cc(C(F)(F)F)cc(C(F)(F)F)c2)c2nnn(C)n2)c2cc(C(F)(F)F)ccc2N1CC1CCCC1` (stereo unspecified), inhibition was half-maximal at 0.854 µM (IC50).

The compound `CCOC(=O)N1c2ccccc2N(C(C(=O)OC)c2cc(C(F)(F)F)cc(C(F)(F)F)c2)CC1CC` (stereo in doubt; (D2)-16b) returned a half-maximal inhibitory concentration (IC50) of 8.6 µM.

Turning to `CCOC(=O)N1c2ccc(C(F)(F)F)cc2N(C(c2cc(C(F)(F)F)cc(C(F)(F)F)c2)c2nnn(CCN(C)C)n2)CC1CC` (stereo unspecified), 7.81 µM corresponded to half-maximal inhibition (IC50).

In turn, `CCOC(=O)N1c2ccc(C(F)(F)F)cc2N(C(c2cc(C(F)(F)F)cc(C(F)(F)F)c2)c2nnn(C)n2)C[C@@H]1CC` (stereo in doubt; (D1)-55b) had a half-maximal inhibitory concentration (IC50) of 47.5 µM.

`CCC1CN(C(c2cc(C(F)(F)F)cc(C(F)(F)F)c2)c2nnn(C)n2)c2cc(C(F)(F)F)ccc2N1CC1CCCCC1` (stereo in doubt; (D2)-39b) yielded a half-maximal inhibitory concentration (IC50) of 5.7 µM.

The compound `CCOC(=O)N1c2ccc(C(F)(F)F)cc2N(C(c2cc(C(F)(F)F)cc(C(F)(F)F)c2)c2nnn(CCC(=O)OC)n2)CC1CC` (stereo unspecified) showed a 50% inhibitory concentration (IC50) of 4.42 µM.

`CCOC(=O)N1c2ccccc2N(C(Cc2cc(C(F)(F)F)cc(C(F)(F)F)c2)C(=O)OC)CC1CC` (stereo in doubt; (D2)-10b): the IC50 was > 100 µM.

Consider `CCOC(=O)N1c2ccc(C(F)(F)F)cc2N(C(c2cc(C(F)(F)F)cc(C(F)(F)F)c2)c2nnn(C)n2)C[C@H]1CC` (stereo in doubt; (D1)-55a), for which the IC50 is 0.44 µM.

For the compound `CCOC(=O)N1c2ccccc2N(C(Cc2ccccc2)C(=O)OC)CC1CC` (stereo in doubt; (D1)-9a), the half-maximal inhibitory concentration (IC50) is > 100 µM.

As for `CCOC(=O)N1c2ccc(C(F)(F)F)cc2N(C(c2cc(C(F)(F)F)cc(C(F)(F)F)c2)c2nnn(C)n2)C[C@H]1CC` (stereo in doubt; (D2)-55d), the IC50 was 0.143 µM.

As to `CCOC(=O)N1c2cc(Cl)c(Cl)cc2N(C(C(=O)OC)c2cc(C(F)(F)F)cc(C(F)(F)F)c2)CC1CC` (stereo in doubt; (D2)-18b), the IC50 was 93.4 µM.

`CCCCOC(=O)N1c2ccc(C(F)(F)F)cc2N(C(c2cc(C(F)(F)F)cc(C(F)(F)F)c2)c2nnn(C)n2)CC1CC` (stereo unspecified) gave an IC50 of 1.11 µM.

Take `CCC1CN(C(c2cc(C(F)(F)F)cc(C(F)(F)F)c2)c2nnn(C)n2)c2cc(C(F)(F)F)ccc2N1C(=O)N1CCCC1` (stereo unspecified): the IC50 is 100 µM.

Regarding `CCOC(=O)N1c2ccccc2N(C(C(=O)OC)c2cc(C(F)(F)F)cc(C(F)(F)F)c2)CC1CC` (stereo in doubt; (D1)-16a), the half-inhibitory concentration (IC50) is 5 µM.

The compound `CCNC(=O)N1c2ccc(C(F)(F)F)cc2N(C(c2cc(C(F)(F)F)cc(C(F)(F)F)c2)c2nnn(C)n2)CC1CC` (stereo unspecified) gave a concentration for half-maximal inhibition (IC50) of 46.4 µM.

As to `CCCCC(CC)COC(=O)N1c2ccc(C(F)(F)F)cc2N(C(c2cc(C(F)(F)F)cc(C(F)(F)F)c2)c2nnn(C)n2)CC1CC` (stereo unspecified), half-maximal inhibition (IC50) was put at 62.6 µM.

As for `CCOC(=O)N1c2ccccc2N(C(Cc2ccccc2)C(=O)OC)CC1CC` (stereo in doubt; (D2)-9b), the IC50 was > 100 µM.

Take `CCOC(=O)N1c2ccc(C(F)(F)F)cc2N(C(c2cc(C(F)(F)F)cc(C(F)(F)F)c2)c2nnn(CC(N)=O)n2)CC1CC` (stereo in doubt; (D2)-50b): half-maximal inhibition (IC50) was put at 100 µM.

The compound `CCC1CN(C(c2cc(C(F)(F)F)cc(C(F)(F)F)c2)c2nnn(C)n2)c2cc(C(F)(F)F)ccc2N1C(=O)N(C)C` (stereo unspecified) returned an IC50 of 100 µM.

Consider `CCC1CN(C(c2cc(C(F)(F)F)cc(C(F)(F)F)c2)c2nnn(C)n2)c2cc(C(F)(F)F)ccc2N1C(=O)NCCO` (stereo in doubt; (D2)-33b), for which the IC50 turned out to be 4.57 µM.

`CCOC(=O)N1c2ccc(C(F)(F)F)cc2N(C(c2cc(C(F)(F)F)cc(C(F)(F)F)c2)c2nnn(CC(N)=O)n2)CC1CC` (stereo in doubt; (D1)-50a) displayed an IC50 of 5.22 µM.

As to `CCOC(=O)N1c2ccc(C(F)(F)F)cc2N(C(c2cc(C(F)(F)F)cc(C(F)(F)F)c2)c2nnn(CC(=O)OC(C)(C)C)n2)CC1CC` (stereo unspecified), the half-maximal inhibitory concentration (IC50) came out at 14.6 µM.

In turn, `CCC1CN(C(c2cc(C(F)(F)F)cc(C(F)(F)F)c2)c2nnn(C)n2)c2cc(C(F)(F)F)ccc2N1CC1CCCCC1` (stereo in doubt; (D1)-39a) registered an IC50 of 1.3 µM.

With `CCOC(=O)N1c2cc(Cl)c(Cl)cc2N(C(C(=O)OC)c2cc(C(F)(F)F)cc(C(F)(F)F)c2)CC1CC` (stereo in doubt; (D1)-18a), the IC50 amounted to 92.5 µM.

`CCC1CN(C(c2cc(C(F)(F)F)cc(C(F)(F)F)c2)c2nnn(C)n2)c2cc(C(F)(F)F)ccc2N1C[C@H]1CC[C@H](CC(=O)O)CC1` (stereo partly specified) came in with a 50% inhibitory concentration (IC50) of 2.91 µM.

Regarding `CCOC(=O)N1c2ccc(C(F)(F)F)cc2N(C(c2cc(C(F)(F)F)cc(C(F)(F)F)c2)c2nnn(CC(=O)O)n2)CC1CC` (stereo unspecified), the midpoint of inhibition, the IC50, lay at 54.6 µM.

Turning to `CCC1CN(C(c2cc(C(F)(F)F)cc(C(F)(F)F)c2)c2nnn(C)n2)c2cc(C(F)(F)F)ccc2N1C(=O)N1CCOCC1` (stereo unspecified), inhibition was half-maximal at 36.9 µM (IC50).

In turn, `CCOC(=O)N1c2ccc(C(F)(F)F)cc2N(C(c2cc(C(F)(F)F)cc(C(F)(F)F)c2)c2nnn(C)n2)C[C@@H]1CC` (stereo in doubt; (D2)-55c) came in with an IC50 of 1.5 µM.

Take `CCC1CN(C(c2cc(C(F)(F)F)cc(C(F)(F)F)c2)c2nnn(C)n2)c2cc(C(F)(F)F)ccc2N1C(=O)OCC(C)C` (stereo unspecified): the IC50 is 0.232 µM.

As for `CCOC(=O)N1c2ccccc2N(C(Cc2cc(C(F)(F)F)cc(C(F)(F)F)c2)C(=O)OC)CC1CC` (stereo in doubt; (D1)-10a), the IC50 is > 100 µM.

Compound `CCC1CN(C(c2cc(C(F)(F)F)cc(C(F)(F)F)c2)c2nnn(C)n2)c2cc(C(F)(F)F)ccc2N1C(=O)NCCO` (stereo in doubt; (D1)-33a) returned an IC50 of 100 µM.

With `CCOC(=O)N1c2ccc(C(F)(F)F)cc2N(C(c2cc(C(F)(F)F)cc(C(F)(F)F)c2)c2nnn(CCO)n2)CC1CC` (stereo in doubt; (D1)-46a), the IC50 is 2.26 µM.

The compound `CCOC(=O)N1c2ccc(C(F)(F)F)cc2N(C(c2cc(C(F)(F)F)cc(C(F)(F)F)c2)c2nnn(C)n2)CC1CC` (stereo in doubt; (D1)-28a) registered an IC50 of 0.87 µM.

`CCOC(=O)N1c2ccc(C(F)(F)F)cc2N(C(c2cc(C(F)(F)F)cc(C(F)(F)F)c2)c2nnn(CCO)n2)CC1CC` (stereo in doubt; (D2)-46b) returned an IC50 of 2.22 µM.

In turn, `CCC1CN(C(c2cc(C(F)(F)F)cc(C(F)(F)F)c2)c2nnn(C)n2)c2cc(C(F)(F)F)ccc2N1C(=O)OCc1ccccc1` (stereo unspecified) gave a half-inhibitory concentration (IC50) of 4.4 µM.

With `CCOC(=O)N1c2ccc(C(F)(F)F)cc2N(C(c2cc(C(F)(F)F)cc(C(F)(F)F)c2)c2nnn(C)n2)CC1CC` (stereo in doubt; (D2)-28b), the IC50 stood at 0.23 µM.

`CCOC(=O)N1c2ccc(C(F)(F)F)cc2N(C(C(=O)OC)c2cc(C(F)(F)F)cc(C(F)(F)F)c2)CC1CC` (stereo in doubt; (D2)-22b) displayed a half-maximal inhibitory concentration (IC50) of 0.56 µM.

`CCOC(=O)N1c2ccc(C(F)(F)F)cc2N(C(c2cc(C(F)(F)F)cc(C(F)(F)F)c2)c2nnn(CC3CC3)n2)CC1CC` (stereo unspecified) had a half-inhibitory concentration (IC50) of 4.55 µM.

The compound `CCOC(=O)N1c2ccc(C(F)(F)F)cc2N(C(C(=O)OC)c2cc(C(F)(F)F)cc(C(F)(F)F)c2)CC1CC` (stereo in doubt; (D1)-22a) gave a half-inhibitory concentration (IC50) of 0.5 µM.

`CCOC(=O)N1c2ccc(C(F)(F)F)cc2N(C(c2cc(C(F)(F)F)cc(C(F)(F)F)c2)c2nnn(CCC#N)n2)CC1CC` (stereo unspecified): the IC50 was found to be 3.42 µM.

System in another data set: not listed separately
As to the kind of experiment: Volume of distribution in rat at 2 mg/kg, iv. The class given is ADME, organism-based. Further details: dose 2 mg/kg, route intravenous. Conditions: in vivo.
In turn, `CCOC(=O)N1c2ccc(C(F)(F)F)cc2N(C(c2cc(C(F)(F)F)cc(C(F)(F)F)c2)c2nnn(C)n2)C[C@H]1CC` (stereo in doubt; (D2)-55d) registered a distribution volume (Vd) of 2.6 L/kg.

System in the next data set: not listed separately
As to the kind of experiment: Clearance in rat at 2 mg/kg, iv. The class given is ADME, organism-based. Further details: dose 2 mg/kg, route intravenous. The conditions noted are these: in vivo.
With `CCOC(=O)N1c2ccc(C(F)(F)F)cc2N(C(c2cc(C(F)(F)F)cc(C(F)(F)F)c2)c2nnn(C)n2)C[C@H]1CC` (stereo in doubt; (D2)-55d), the clearance came to 13 mL/min/kg.

System in another data set: not listed separately
As to the kind of experiment: Solubility at pH 7.4. The class given is physicochemical. Conditions: buffer.
In the case of `CCOC(=O)N1c2ccc(C(F)(F)F)cc2N(C(c2cc(C(F)(F)F)cc(C(F)(F)F)c2)c2nnn(C)n2)C[C@H]1CC` (stereo in doubt; (D2)-55d), the Solubility was < 0.01 µg/mL.

The term half-life denotes how long it takes for the measured level to halve. Lower therefore signals rapid decline. For orientation: IC50 means the concentration that gives 50% inhibition. A low value points to inhibition by little substance. For orientation: Vd means a proportionality between amount in the body and measured concentration, not a real space. The clearance is the rate of elimination divided by the concentration. Higher therefore signals a high capacity for elimination. The term Solubility denotes how much of the substance goes into solution per volume.
